The test system of one test is Histoplasma capsulatum. Briefly: Antifungal activity against Histoplasma capsulatum G217B after 10 to 14 days by microscopic method. In kind it is functional. In short, it runs like this: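 G217B yeast-phase cells were grown in brain-heart infusion for 3 days at 37 °C under 5% CO2, then used at 1×10⁴ cells/mL final in RPMI. Twofold dilutions were tested at 64 to 0.125 µg/mL final; itraconazole (16 µg/mL downward) and amphotericin B (16 to 0.008 µg/mL) were diluted similarly. Plates were incubated 10–14 days at 37 °C under 5% CO2, with vehicle controls.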

The next test has as its system Candida albicans. Briefly: Antifungal activity against Candida albicans SC5314 at 0.25 to 64 ug/ml after 48 hrs by microscopic method. In kind it is functional, organism-based. The method in brief:
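SC5314 yeast grown overnight in YPD at 30 °C were counted by hemocytometer and used at 1×10⁴ cells/mL final in YPD. Twofold compound dilutions from DMSO stocks were tested at 64 to 0.125 µg/mL final, incubated 48 h at 30 °C, with DMSO-only and untreated controls.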

A further test concerns Aspergillus fumigatus. Briefly: Antifungal activity against Aspergillus fumigatus Af293 at 0.25 to 64 ug/ml after 48 hrs by microscopic method. The class given is functional, organism-based. In short, it runs like this: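 Af293 spores in RPMI with 0.1% Tween-80 were counted by hemocytometer and used at 1×10⁴ spores/mL final. Twofold compound dilutions in RPMI from DMSO stocks were tested at 64 to 0.125 µg/mL final in 96-well plates at 37 °C for 48 h, alongside DMSO-only and untreated controls.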

Test [1] deals with Transient receptor potential cation channel subfamily M member 8 (Homo sapiens, UniProt Q7Z2W7). Briefly: Antagonist activity at human TRPM8 channel expressed in HEK293 cells assessed as inhibition of icilin-induced calcium flux by Fluo-4-AM dye based fluorescence assay. The class given is cell-based. In short, it runs like this:
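Stable human TRPM8 HEK-293 cells, grown in DMEM:F12 with 5% FBS and Geneticin on gelatin-coated plates, were loaded with Fluo-4 AM for 60 min at 37 °C. Compounds were added 30 min before reading in LHC-9 with 1 mM probenecid and 0.75 mM trypan red. Icilin 50 µM was the agonist. Signal was normalized to the maximal agonist response, and IC50 came from 8-point curves with n=2–3.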
A general note: Calcium flux is commonly read through the fluorescence of an indicator in the cells.

Test [2] deals with Transient receptor potential cation channel subfamily V member 1 (Homo sapiens, UniProt Q8NER1). Briefly: Antagonist activity at human TRPV1 channel expressed in human BEAS2B cells assessed as inhibition of […] by Fluo-4-AM dye based fluorescence assay. The class given is cell-based.
Chain of Transient receptor potential cation channel subfamily V member 1 (Q8NER1 whole entry): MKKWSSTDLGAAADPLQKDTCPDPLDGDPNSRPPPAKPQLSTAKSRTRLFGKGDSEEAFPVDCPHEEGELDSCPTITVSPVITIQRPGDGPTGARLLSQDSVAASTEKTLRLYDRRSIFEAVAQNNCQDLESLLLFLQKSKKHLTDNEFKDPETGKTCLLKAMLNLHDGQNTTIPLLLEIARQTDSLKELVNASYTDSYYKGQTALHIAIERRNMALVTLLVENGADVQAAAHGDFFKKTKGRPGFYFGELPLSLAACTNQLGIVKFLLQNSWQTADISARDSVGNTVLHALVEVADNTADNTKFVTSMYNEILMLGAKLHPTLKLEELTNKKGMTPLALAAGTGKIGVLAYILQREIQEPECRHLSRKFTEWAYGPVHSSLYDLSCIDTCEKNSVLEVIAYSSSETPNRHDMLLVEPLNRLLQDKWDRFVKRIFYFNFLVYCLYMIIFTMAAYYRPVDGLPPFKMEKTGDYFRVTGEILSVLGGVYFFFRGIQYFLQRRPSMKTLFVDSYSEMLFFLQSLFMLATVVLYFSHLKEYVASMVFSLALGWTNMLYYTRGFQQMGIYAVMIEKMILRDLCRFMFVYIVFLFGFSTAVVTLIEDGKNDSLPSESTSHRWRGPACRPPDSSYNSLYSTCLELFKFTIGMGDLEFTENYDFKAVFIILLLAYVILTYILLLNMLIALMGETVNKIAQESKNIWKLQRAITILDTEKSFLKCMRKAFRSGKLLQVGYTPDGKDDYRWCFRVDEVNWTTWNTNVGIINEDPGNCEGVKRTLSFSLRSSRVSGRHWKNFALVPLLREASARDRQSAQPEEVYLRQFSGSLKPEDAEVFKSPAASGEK
Test [3] has as its target Transient receptor potential cation channel subfamily V member 4 (Homo sapiens, UniProt Q9HBA0). Briefly: Antagonist activity at human TRPV4 channel expressed in HEK293 cells assessed as inhibition of GSK1016790A-induced calcium flux by Fluo-4-AM dye based fluorescence assay. In kind it is cell-based. The method in brief:
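HEK-293 cells stably overexpressing human TRPV4 were loaded with Fluo-4 AM for 60 min at 37 °C. Compounds were preincubated 30 min in LHC-9 containing 1 mM probenecid and 0.75 mM trypan red. GSK1016790A 0.03 µM was the agonist. Fluorescence change was normalized to the maximal agonist response, and IC50 came from 8-point curves with n=2–3.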

Converted amounts (≈) assume the structure as drawn. The source made the active and inactive calls. The rule behind the calls is not given here.

Chain of Transient receptor potential cation channel subfamily M member 8 (Q7Z2W7 whole entry): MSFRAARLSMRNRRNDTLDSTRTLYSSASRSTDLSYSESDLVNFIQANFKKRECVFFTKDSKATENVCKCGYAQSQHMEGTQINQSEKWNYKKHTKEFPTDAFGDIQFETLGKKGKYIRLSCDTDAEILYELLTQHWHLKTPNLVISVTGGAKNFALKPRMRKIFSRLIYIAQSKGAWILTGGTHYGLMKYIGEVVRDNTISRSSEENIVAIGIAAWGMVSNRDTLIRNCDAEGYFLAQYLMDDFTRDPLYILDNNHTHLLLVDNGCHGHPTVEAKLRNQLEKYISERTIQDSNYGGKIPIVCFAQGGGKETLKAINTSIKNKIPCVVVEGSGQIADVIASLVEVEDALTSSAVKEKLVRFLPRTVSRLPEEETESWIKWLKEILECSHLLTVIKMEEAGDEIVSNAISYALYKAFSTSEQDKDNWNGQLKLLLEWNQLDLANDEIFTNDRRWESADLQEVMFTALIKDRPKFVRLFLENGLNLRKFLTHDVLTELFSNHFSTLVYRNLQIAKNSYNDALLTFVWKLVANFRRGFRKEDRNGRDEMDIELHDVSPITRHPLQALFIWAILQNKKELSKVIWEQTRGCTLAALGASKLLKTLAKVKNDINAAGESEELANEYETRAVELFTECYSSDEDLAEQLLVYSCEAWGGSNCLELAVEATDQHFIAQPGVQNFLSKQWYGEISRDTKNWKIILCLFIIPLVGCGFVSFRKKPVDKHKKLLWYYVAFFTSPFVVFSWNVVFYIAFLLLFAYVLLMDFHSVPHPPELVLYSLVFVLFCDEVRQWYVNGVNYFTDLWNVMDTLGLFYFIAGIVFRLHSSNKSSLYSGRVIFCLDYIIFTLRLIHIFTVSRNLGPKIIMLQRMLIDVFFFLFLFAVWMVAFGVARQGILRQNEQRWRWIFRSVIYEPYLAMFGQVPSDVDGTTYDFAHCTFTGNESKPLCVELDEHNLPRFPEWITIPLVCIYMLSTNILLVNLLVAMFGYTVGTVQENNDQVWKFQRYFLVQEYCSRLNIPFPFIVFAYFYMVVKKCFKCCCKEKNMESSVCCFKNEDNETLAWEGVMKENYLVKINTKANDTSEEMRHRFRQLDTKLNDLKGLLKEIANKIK
Chain of Transient receptor potential cation channel subfamily V member 4 (Q9HBA0 whole entry): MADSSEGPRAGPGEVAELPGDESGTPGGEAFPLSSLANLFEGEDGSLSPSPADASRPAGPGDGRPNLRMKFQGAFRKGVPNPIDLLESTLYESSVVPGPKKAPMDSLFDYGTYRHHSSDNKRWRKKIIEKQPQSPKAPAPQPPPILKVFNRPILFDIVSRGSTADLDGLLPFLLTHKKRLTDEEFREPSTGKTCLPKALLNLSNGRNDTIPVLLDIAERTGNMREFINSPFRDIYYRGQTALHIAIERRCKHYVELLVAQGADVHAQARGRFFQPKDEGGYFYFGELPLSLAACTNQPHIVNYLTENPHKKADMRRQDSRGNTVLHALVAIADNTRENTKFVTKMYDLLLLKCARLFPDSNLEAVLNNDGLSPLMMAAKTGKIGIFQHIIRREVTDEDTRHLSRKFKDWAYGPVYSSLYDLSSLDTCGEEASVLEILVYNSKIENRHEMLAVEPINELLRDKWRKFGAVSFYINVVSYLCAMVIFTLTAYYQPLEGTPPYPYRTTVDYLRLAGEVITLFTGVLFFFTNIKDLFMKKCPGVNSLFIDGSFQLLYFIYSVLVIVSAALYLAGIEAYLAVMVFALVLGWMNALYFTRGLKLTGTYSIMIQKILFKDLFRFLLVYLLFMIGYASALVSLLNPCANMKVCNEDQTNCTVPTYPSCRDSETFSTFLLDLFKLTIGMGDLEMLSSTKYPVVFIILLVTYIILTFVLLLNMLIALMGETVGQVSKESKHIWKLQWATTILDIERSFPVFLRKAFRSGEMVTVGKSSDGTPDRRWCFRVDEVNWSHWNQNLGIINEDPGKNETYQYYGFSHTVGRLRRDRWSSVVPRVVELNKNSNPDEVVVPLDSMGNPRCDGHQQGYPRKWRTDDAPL

A word on the MIC: it is the lowest concentration found to suppress growth. Broadly, the IC50 is the concentration needed to halve the response being measured. Compound `C/C=C(\C)[C@H]1C(C)=C[C@H]2C[C@@H](C)C[C@H]3C(=O)/C(=C\NCCO)C(=O)[C@]1(C)[C@H]23` displayed an MIC against Histoplasma capsulatum of 16 µg/mL (≈ 43.1 µM). For the same compound, the result in the test with Candida albicans and with Aspergillus fumigatus was inactive. The IC50 in test [1] was determined as 61.6 µM.

On to `C/C=C(\C)[C@H]1C(C)=C[C@H]2C[C@@H](C)C[C@@H](C(=O)O)[C@@H]2[C@@]1(C)C(=O)CCO`, for which, in the test with Histoplasma capsulatum, the minimum inhibitory concentration (MIC) was more than 64 µg/mL. Further, the outcome in the test with Candida albicans and with Aspergillus fumigatus was inactive. For the same compound, in test [1], the IC50 came to 18.5 µM.

With `C/C=C(\C)[C@H]1C(C)=C[C@H]2C[C@@H](C)C[C@H]3C(O)=C(C=O)C(=O)[C@]1(C)[C@H]23`, the lowest concentration to inhibit growth with Histoplasma capsulatum (MIC) was 2 µg/mL (≈ 6.09 µM). The outcome with Candida albicans and in the test on Aspergillus fumigatus was inactive.

For the compound `C/C=C(\C)[C@H]1C(C)=C[C@H]2C[C@@H](C)C[C@@H](C(=O)O)[C@@H]2[C@@]1(C)C(=O)c1cccnc1`, the minimum inhibitory concentration (MIC) with Histoplasma capsulatum was more than 64 µg/mL. Moreover, the IC50 in test [2] came to 81.6 µM; in test [3] it was 45.9 µM. The outcome in the test on Candida albicans and with Aspergillus fumigatus was inactive.

Take `C[C@@H]1[C@H](O)[C@@H](C)/C=C/C=C/C=C/C=C/C=C/C=C/C=C/[C@H](O[C@@H]2O[C@H](C)[C@@H](O)[C@H](N)[C@@H]2O)C[C@@H]2O[C@](O)(C[C@@H](O)C[C@@H](O)[C@H](O)CC[C@@H](O)C[C@@H](O)CC(=O)O[C@H]1C)C[C@H](O)[C@H]2C(=O)O` [AMPHOTERICIN B]: the MIC against Histoplasma capsulatum stood at 0.5 µg/mL (≈ 0.541 µM).

`CCC(C)n1ncn(-c2ccc(N3CCN(c4ccc(OCC5COC(Cn6cncn6)(c6ccc(Cl)cc6Cl)O5)cc4)CC3)cc2)c1=O` (stereo not drawn) [ITRACONAZOLE] registered an MIC with Histoplasma capsulatum of 0.001 µg/mL (≈ 0.00142 µM).

For the origin of these results see ChEMBL document CHEMBL4382261, “Onydecalins, Fungal Polyketides with Anti- Histoplasma and Anti-TRP Activity” (J Nat Prod, 2018).
